The values below come from ChEMBL document CHEMBL3259746, “Identification of [1,2,3]triazolo[4,5-d]pyrimidin-7(6H)-ones as novel inhibitors of Chikungunya virus replication” (J Med Chem, 2014).

In data set [1] the test system is Chikungunya virus. Briefly: Antiviral activity against Chikungunya virus Indian Ocean strain 899 infected in African green monkey Vero cells assessed as inhibition of virus-induced cytopathic effect after 7 days by MTS/PMS method. The class given is functional, cell-based. The settings on record: Indian Ocean strain 899, Vero, 168 h.
The nature of data set [2]: Cytotoxicity against non-infected African green monkey Vero cells after 7 days by MTS/PMS method. The settings on record: chlorocebus sabaeus. The class given is cell-based.
A further data set deals with Sindbis virus. The experiment in a line: Antiviral activity against Sindbis virus HRsp infected in African green monkey Vero E6 cells assessed as reduction in virus yield after 2 days by real time RT-PCR analysis. The class given is functional, organism-based. The settings on record: 48 h. On the technique in general: Real-time PCR tracks product formation cycle by cycle.

Data set [3] has as its system Chikungunya virus. The experiment in a line: Antiviral activity against Chikungunya virus St. Martin infected in African green monkey Vero E6 cells assessed as reduction in virus yield after 2 days by real time RT-PCR analysis. It counts as functional, cell-based. The settings on record: 48 h.
For data set [4], the system named is Chikungunya virus. Briefly: Antiviral activity against Chikungunya virus Venturini infected in African green monkey Vero E6 cells assessed as reduction in virus yield after 2 days by real time RT-PCR analysis. Conditions: 48 h. The class given is functional, cell-based.
The subject of data set [5] is Chikungunya virus. The experiment in a line: Antiviral activity against Chikungunya virus LR2006-OPY1 infected in African green monkey Vero E6 cells assessed as reduction in virus yield after 2 days by real time RT-PCR analysis. It counts as functional, cell-based. The settings on record: 48 h.
The test system of a further data set is Semliki Forest virus. The experiment in a line: Antiviral activity against Semliki forest virus Vietnam infected in African green monkey Vero E6 cells assessed as reduction in virus yield after 2 days by real time RT-PCR analysis. Conditions: 48 h. It counts as functional, organism-based.
Data set [6] can be described thus: Cytotoxicity against non-infected African green monkey Vero E6 cells up to 300 uM after 2 days. The class given is cell-based. The settings on record: chlorocebus sabaeus, 48 h. An outline of the steps:
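Uninfected Vero E6 cells were tested up to 300 μM under the same settings as the 2-day virus-yield assay: 5 × 10⁴ cells/well, 2.5% FCS medium, and 2-fold dilutions in triplicate.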

In data set [7] the test system is Chikungunya virus. The experiment in a line: Antiviral activity against Chikungunya virus Congo 95 infected in African green monkey Vero E6 cells assessed as reduction in virus yield after 2 days by real time RT-PCR analysis. The class given is functional, cell-based. The settings on record: Congo 95, Vero, 48 h.
A short description of data set [8]: Selectivity index, ratio of CC50 for African green monkey Vero cells to EC50 for Chikungunya virus Indian Ocean strain 899 infected in African green monkey Vero cells. Conditions: read-out: Ratio CC50/EC50. The class given is toxicity, cell-based.

Molecules are shown by their SMILES.

With `Cc1nc2c(nnn2-c2ccc3c(c2)OCO3)c(=O)[nH]1`, in the data set on Chikungunya virus [1], the EC50 – broadly, the midpoint of the concentration-response curve – was greater than 461 µM and the 90% effect concentration (EC90) (commonly the concentration at which the effect reaches the 90% level) was greater than 461 µM. Moreover, the CC50 (as a rule, the concentration that lowers cell viability or growth by half) at 168 h in data set [2] was greater than 737 µM.

Turning to `Cc1nc2c(nnn2-c2cccc(C#N)c2)c(=O)[nH]1`, in the data set with Chikungunya virus [1], the EC50 was found to be 131 µM and the 90% effect concentration (EC90) turned out to be 187 µM. The molecule also showed a CC50 at 168 h in data set [2] greater than 793 µM.

Consider `Cc1nc2c(nnn2-c2cccc(C(=O)O)c2)c(=O)[nH]1`, for which, in the data set with Chikungunya virus [1], the 50% effective concentration (EC50) was greater than 399 µM and the concentration for an effect of 90% (EC90) was greater than 399 µM. This molecule also yielded a CC50 at 168 h in data set [2] greater than 638 µM.

In the case of `Cc1nc2c(nnn2Cc2cccc(OC(C)C)c2)c(=O)[nH]1`, in the data set on Chikungunya virus [1], the concentration giving a half-maximal response (EC50) came to 167 µM and the EC90 is 232 µM. For the same molecule, the cytotoxic concentration (CC50) at 168 h in data set [2] was greater than 872 µM.

Consider `CC(=O)c1cccc(-n2nnc3c(=O)[nH]c(C)nc32)c1`, for which the concentration for a half-maximal effect (EC50) is greater than 464 µM in the data set on Sindbis virus; 24 µM in the data set with Chikungunya virus [3]; 26 µM in the data set with Chikungunya virus [4]; 19 µM in the data set with Chikungunya virus [1]; 25 µM in the data set with Chikungunya virus [5]; greater than 464 µM in the data set on Semliki Forest virus. The EC50 in the data set with Chikungunya virus [7] came out at 6.4 µM. Further, in the data set with Chikungunya virus [1], the 90% effect concentration (EC90) was found to be 38 µM. Also, in data set [2], the 50% cytotoxic concentration (CC50) at 168 h was greater than 743 µM. In addition, the Activity entry in data set [6] is “Non-toxic”.

Take `CC(=O)c1ccc(-n2nnc3c(=O)[nH]c(C)nc32)cc1`: in the data set on Chikungunya virus [1], the EC50 is 326 µM and the concentration for an effect of 90% (EC90) is greater than 743 µM. The molecule also registered a CC50 at 168 h in data set [2] greater than 743 µM.

Consider `COc1ccccc1-n1nnc2c(=O)[nH]c(C)nc21`, for which, in the data set on Chikungunya virus [1], the half-maximal effective concentration (EC50) worked out at 348 µM and the EC90 came to 460 µM. In addition, in [2], the cytotoxic concentration (CC50) at 168 h was greater than 777 µM.

On to `CC(=O)c1cccc(-n2c(C)nc3c(=O)[nH]c(C)nc32)c1`, for which, in the data set with Chikungunya virus [1], the EC50 was greater than 440 µM and the EC90 is greater than 440 µM. The molecule also came in with a CC50 at 168 h in data set [2] greater than 703 µM.

Regarding `COc1cccc(-n2nnc3c(=O)[nH]c(C)nc32)c1`, in the data set with Chikungunya virus [1], the EC50 was found to be 28 µM and the EC90 was 179 µM. In data set [2], this molecule displayed a 50% cytotoxic concentration (CC50) at 168 h greater than 777 µM.

Regarding `Cc1nc2c(nnn2-c2cccc(N(C)C)c2)c(=O)[nH]1`, in the data set on Chikungunya virus [1], the EC50 is greater than 370 µM and the EC90 was greater than 370 µM. Further, in data set [2], the CC50 at 168 h worked out at 538 µM.

Consider `CC(C)Oc1cccc(-n2nnc3c(=O)[nH]c(C(C)C)nc32)c1`, for which, in the data set on Chikungunya virus [1], the 50% effective concentration (EC50) was 280 µM and the EC90 was greater than 638 µM. For the same molecule, the CC50 at 168 h in data set [2] is greater than 638 µM.

Consider `CCN(CC)CCCC(C)Nc1ccnc2cc(Cl)ccc12` (centres undefined) [CHLOROQUINE], for which the EC90 in the data set with Chikungunya virus [1] is 21 µM.

Take `CC(=O)c1cccc(-n2cnc3c(=O)[nH]c(C)nc32)c1`: in the data set on Chikungunya virus [1], the EC50 amounted to 127 µM and the EC90 was 161 µM. In addition, in data set [2], it took 491 µM to reach half-maximal cytotoxicity (CC50 at 168 h).

Take `CC(C)Oc1cccc(-n2nnc3c(=O)[nH]c(CC#N)nc32)c1`: in the data set on Chikungunya virus [1], the half-maximal effective concentration (EC50) was determined as 115 µM and the EC90 turned out to be 137 µM. In data set [2], this molecule registered a half-maximal cytotoxic concentration (CC50) at 168 h of 215 µM.

Regarding `CC(C)Oc1cccc(-n2nnc3c(=O)[nH]c(=O)[nH]c32)c1`, in the data set with Chikungunya virus [1], the concentration giving a half-maximal response (EC50) is greater than 435 µM and the EC90 was greater than 435 µM. In data set [2], this molecule returned a 50% cytotoxic concentration (CC50) at 168 h greater than 696 µM.

On to `CCOC(=O)c1cccc(-n2nnc3c(=O)[nH]c(C)nc32)c1`, for which, in the data set with Chikungunya virus [1], the 50% effective concentration (EC50) came to 202 µM and the EC90 amounted to 331 µM. This molecule also yielded a CC50 at 168 h in data set [2] of 322 µM.

For the molecule `CC(C)Oc1cccc(-n2nnc3c(=O)[nH]c(C(F)(F)F)nc32)c1`, in the data set on Chikungunya virus [1], the 50% effective concentration (EC50) is 68 µM and the EC90 is greater than 147 µM. For the same molecule, half-maximal cytotoxicity in data set [2] (CC50 at 168 h) was put at 104 µM.

As for `CCCOc1ccc(-n2nnc3c(=O)[nH]c(C)nc32)cc1`, in the data set on Chikungunya virus [1], the EC50 came out at 169 µM and the 90% effect concentration (EC90) is greater than 701 µM. The molecule also returned a cytotoxic concentration (CC50) at 168 h in data set [2] of 594 µM.

Regarding `CC(=O)c1cccc(-n2nnc3c(=O)[nH]cnc32)c1`, in the data set with Chikungunya virus [1], the half-maximal effective concentration (EC50) is greater than 490 µM and the concentration for an effect of 90% (EC90) is greater than 490 µM. The CC50 at 168 h in data set [2] was greater than 784 µM.

As to `CC(=O)c1cccc(-n2nnc3c(N)nc(C)nc32)c1`, in the data set on Chikungunya virus [1], the half-maximal effective concentration (EC50) was found to be 225 µM and the EC90 turned out to be 309 µM. The CC50 at 168 h in data set [2] was greater than 746 µM.

Regarding `CC(=O)Nc1cccc(-n2nnc3c(=O)[nH]c(C)nc32)c1`, in the data set on Chikungunya virus [1], the EC50 was 318 µM and the EC90 turned out to be 425 µM. The same molecule had a CC50 at 168 h in data set [2] of 206 µM.

Consider `CCc1nc2c(nnn2-c2cccc(OC(C)C)c2)c(=O)[nH]1`, for which the concentration for a half-maximal effect (EC50) in the data set with Sindbis virus is 69 µM; in the data set with Chikungunya virus [3] it was 2.9 µM; with Chikungunya virus [4], 1.4 µM; in the data set on Chikungunya virus [1], 3 µM; in the data set on Chikungunya virus [5], 2.6 µM; in the data set with Semliki Forest virus, 219 µM. In addition, in the data set on Chikungunya virus [7], the EC50 was 0.75 µM. Moreover, the 90% effect concentration (EC90) with Chikungunya virus [1] stood at 18 µM. Besides, the CC50 at 168 h in data set [2] is greater than 668 µM. In addition, the Activity entry in data set [6] is given as “Non-toxic”. The selectivity ratio in data set [8] was greater than 222.

For the molecule `CC(=O)c1cccc(-n2nnc3c(=O)n(C)c(C)nc32)c1`, in the data set with Chikungunya virus [1], the half-maximal effective concentration (EC50) was greater than 441 µM and the concentration for an effect of 90% (EC90) was greater than 441 µM. The molecule further returned a CC50 at 168 h in data set [2] greater than 706 µM.

Consider `Cc1nc2c(nnn2-c2cccc(Cl)c2)c(=O)[nH]1`, for which, in the data set with Chikungunya virus [1], the EC50 was found to be 32 µM and the concentration for an effect of 90% (EC90) came to 235 µM. In data set [2], the half-maximal cytotoxic concentration (CC50) at 168 h was greater than 764 µM.

Consider `COc1nc(C)nc2c1nnn2-c1cccc(C(C)=O)c1`, for which, in the data set with Chikungunya virus [1], the concentration for a half-maximal effect (EC50) is greater than 441 µM and the concentration for an effect of 90% (EC90) is greater than 441 µM. This molecule also returned a CC50 at 168 h in data set [2] of 495 µM.

With `Cc1nc2c(nnn2-c2cccc(C(=O)c3ccccc3)c2)c(=O)[nH]1`, in the data set with Chikungunya virus [1], the EC50 is 23 µM and the EC90 came out at 47 µM. The same molecule had a half-maximal cytotoxic concentration (CC50) at 168 h in data set [2] greater than 604 µM.

Turning to `CC(C)Oc1cccc(-n2nnc3c(=O)[nH]c(-c4ccncc4)nc32)c1`, in the data set on Chikungunya virus [1], the concentration giving a half-maximal response (EC50) came to 75 µM and the EC90 was greater than 144 µM. The same molecule gave a CC50 at 168 h in [2] of 82 µM.

In the case of `CC(=O)c1cccc(-n2nnc3c(Cl)nc(C)nc32)c1`, in the data set on Chikungunya virus [1], the EC50 is greater than 174 µM and the concentration for an effect of 90% (EC90) was greater than 174 µM. The molecule further displayed a CC50 at 168 h in data set [2] greater than 174 µM.

Take `CNc1nc(C)nc2c1nnn2-c1cccc(C(C)=O)c1`: in the data set on Chikungunya virus [1], the EC50 is greater than 443 µM and the EC90 is greater than 443 µM. For the same molecule, in data set [2], it took 514 µM to reach half-maximal cytotoxicity (CC50 at 168 h).

On to `Cc1nc2c(nnn2-c2cccc(OC(C)C)c2)c(=O)[nH]1`, for which, in the data set on Chikungunya virus [1], the EC50 came out at 12 µM and the EC90 worked out at 156 µM. For the same molecule, the half-maximal cytotoxic concentration (CC50) at 168 h in data set [2] was greater than 704 µM.

Regarding `CCCc1nc2c(nnn2-c2cccc(OC(C)C)c2)c(=O)[nH]1`, in the data set on Chikungunya virus [1], the half-maximal effective concentration (EC50) is greater than 399 µM and the EC90 is greater than 399 µM. Besides, the CC50 at 168 h in data set [2] is greater than 638 µM.

With `CC(C)Oc1cccc(-n2nnc3c(=O)[nH]c(-c4ccccc4)nc32)c1`, in the data set on Chikungunya virus [1], the EC50 stood at 204 µM and the concentration for an effect of 90% (EC90) is greater than 360 µM. This molecule also came in with a CC50 at 168 h in data set [2] of 277 µM.
